High-throughput results from PubChem.
KCNQ1 inh: blocks the human KCNQ1 potassium channel | AID 2642 | P51787 | CHO-K1 KCNQ1, FluxOR thallium flux fluorescence; active compounds read high | hit rate 1.3% among 310,000 | B-score at 10 µM;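 active = compounds whose thallium flux B-score, printed positive for inhibition, exceeds three library SD while starting fluorescence stays within three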;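 note: channel opened by potassium depolarization with thallium stimulus after 20 min compound exposure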
KCNK9 block: human KCNK9 channel inhibition | Q9NPC2 | hit rate 1.2% among 310,000 | B-score at 10 µM | HEK293 KCNK9, FluxOR thallium flux fluorescence; active compounds read low;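 active = ratio B-score over 3 SD below the library mean, with starting fluorescence within 5 SD of its mean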;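 note: negative B-score means less thallium flux so channel inhibition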
hERG protect: compounds protecting human hERG from proarrhythmic drug block | Q12809 | CHO-hERG, FluxOR thallium flux, dofetilide IC70 present | activation (rescue from dofetilide block), less the hit threshold, % at 10 µM | hit rate 0.51% among 310,000;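 active = activation above the mean of controls blocked by dofetilide plus 5 SD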;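 note: thallium influx through hERG after potassium depolarization seen as dye fluorescence rise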
KCNK3 block: human KCNK3 channel inhibition, primary screen | O14649 | hit rate 0.84% among 340,000 | B-score at 10 µM | CHO-KCNK3 thallium flux, FluxOR fluorescence; active compounds read low;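 active = B-score under library mean minus 4 SD, starting fluorescence ratio at most library mean plus 5 SD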;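 note: more negative B-score means stronger inhibition of thallium flux through KCNK3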
Kir21 inh: blocks the mouse Kir2.1 inward-rectifier potassium channel; P35561; HEK293-Kir2.1, FluxOR thallium flux fluorescence; active compounds read low; B-score at 10 µM; hit rate 0.85% among 310,000;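 active = fluorescence ratio B-score at or below minus 3 SD of library scores, with starting-brightness B-score within 2 SD, cut at about -4.2 in these data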;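 note: channel flux triggered by added potassium and thallium sulfate stimulus; B-score of peak minus minimum fluorescence over baseline after thallium stimulus; more negative B-score means stronger Kir2.1 block with less thallium influx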
Target sequence (P35561 whole entry, looked up): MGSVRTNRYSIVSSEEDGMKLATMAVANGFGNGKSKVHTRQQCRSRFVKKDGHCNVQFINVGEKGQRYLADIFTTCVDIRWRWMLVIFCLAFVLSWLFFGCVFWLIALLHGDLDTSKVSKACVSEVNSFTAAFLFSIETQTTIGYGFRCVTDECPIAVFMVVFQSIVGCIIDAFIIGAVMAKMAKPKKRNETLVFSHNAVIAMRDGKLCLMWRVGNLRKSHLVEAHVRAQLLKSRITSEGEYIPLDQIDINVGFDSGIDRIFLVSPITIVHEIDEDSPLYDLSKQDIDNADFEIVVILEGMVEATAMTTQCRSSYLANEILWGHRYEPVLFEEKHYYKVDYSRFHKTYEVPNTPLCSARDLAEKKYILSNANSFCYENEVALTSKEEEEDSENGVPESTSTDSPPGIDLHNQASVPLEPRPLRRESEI
KCNQ1 act: human KCNQ1 channel potentiation or activation | P51787 | CHO-K1 KCNQ1, thallium flux FluxOR fluorescence; active compounds read high | B-score at 10 µM | hit rate 0.35% among 310,000;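 active = fluorescence ratio B-score, a plate-corrected score, at least three library SD, with initial intensity B-score within 5 SD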
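assay system = CHO-K1 cells stably expressing KCNQ1 | medium = assay buffer, equal DMSO in all wells | timing = 37 °C overnight plating, 90-min dark dye load, 20-min compound pretreatment | measured by = kinetic FluxOR thallium fluorescence, 10-s 1-Hz baseline, 110-s post-stimulus read | measure = fluorescence change relative to baseline, converted to B score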
A number is an active result; i = inactive; nt = no result given. Only some compounds are listed: those with a hit (about 3.7% of all), similar ones and a draw of the others.

SMILES	KCNQ1 inh	KCNK9 block	hERG protect	KCNK3 block	Kir21 inh	KCNQ1 act
CC(=O)c1cccc(NC(=O)NC2CC(=O)N(c3ccc4c(c3)OCCO4)C2)c1 (stereo unspecified)	i	i	i	i	i	i
Cc1cccc(-c2nnc(-c3ccc4ccccc4c3)o2)c1	nt	nt	nt	-9.2	nt	nt
O=[N+]([O-])c1ccc(O)c(/C=N/n2c(-c3ccccc3)n[nH]c2=S)c1	7	i	i	i	i	i
CC(C)(C)C(=O)Cn1c(=N)n(Cc2ccccc2Cl)c2ccccc21	i	i	i	i	i	i
CN(CC(=O)Nc1ccccc1Cl)CC(=O)Nc1c(F)cccc1F	i	i	5.2	i	i	i
COc1ccc(Nc2ccnc(Nc3ccc(OC)cc3)n2)cc1	i	i	i	i	-6.5	i
N#Cc1ccccc1S(=O)(=O)N1CCN(C(=O)c2cc3c(s2)CCC3)CC1	nt	nt	nt	i	nt	nt
Cc1ccc(C)c(N2N=C(C(=O)OCc3nnc(-c4ccccc4)o3)CCC2=O)c1	i	i	i	i	i	i
Cc1ccc(S(=O)(=O)N(Cc2n[nH]c(=S)n2-c2ccccc2)c2cccc(Cl)c2)cc1	6	i	i	i	i	i
Cc1ccc(S(=O)(=O)Cn2nnnc2CN(Cc2ccco2)Cc2cccs2)cc1	i	i	i	i	i	i
COc1ccc(C(=O)CCS(=O)(=O)c2ccc(F)cc2)cc1OC	i	i	i	i	i	24
COc1ccccc1NC(=O)C(=O)Nc1ccc2c(c1)N(C(=O)C1CC1)CCC2	i	i	i	i	i	i
CCc1ccc(C(=O)C(C)OC(=O)CNS(=O)(=O)c2ccc(C)cc2)cc1 (stereo unspecified)	i	i	i	i	i	i
O=[N+]([O-])c1cc([N+](=O)[O-])c2c(=Nc3ccccc3)n(-c3ccccc3)n(O)c2c1	6	i	i	-9.88	i	i
COC(=O)C1Cc2c([nH]c3ccccc23)C2(CCN(Cc3ccccc3)CC2)N1 (stereo unspecified)	i	i	i	i	-6.8	i
Cc1ccc(-c2nn(-c3ccccc3)cc2/C=N/n2c(-c3ccncc3)n[nH]c2=S)cc1	i	i	i	i	i	i
COc1ccc(N2CCN(C(=O)COC(=O)CCc3ccccc3)CC2)cc1	nt	nt	nt	i	nt	nt
CCCn1c(=N)n(CC(O)c2ccc(C)cc2)c2ccccc21 (stereo unspecified)	i	i	i	i	-6	i
C=CCc1ccc(OCCCCOc2ccc(C(=O)O)cc2)c(OC)c1	i	i	i	i	i	i
O=C(NC(=S)NCCC1=CCCCC1)c1ccco1	i	i	30.2	i	i	27
CCOC(=O)c1sc(NC(=O)c2cc(-c3ccc(C)cc3)nc3ccccc23)c(C#N)c1C	7	i	i	i	i	i
O=C(COC(=O)c1ccc(O)cc1O)N=c1sccn1Cc1ccccc1Cl	i	-6.9	i	i	i	i
COc1ccc(-n2nc(C(=O)NCC(=O)N3CCC(C)CC3)c3ccccc3c2=O)c(OC)c1	i	i	i	i	i	i
CCOC(=O)N1CCN(CC(=O)Nc2cc3c(cc2C(C)=O)OCO3)CC1	i	i	i	i	i	i
CCOC(=O)c1nnn(-c2nonc2N)c1-c1ccccc1Cl	i	i	i	i	-4.9	i
SMILES	KCNQ1 inh	KCNK9 block	hERG protect	KCNK3 block	Kir21 inh	KCNQ1 act
O=C(CC1C(=O)NCCN1Cc1ccccn1)NCCc1ccccc1F (stereo unspecified)	i	i	i	i	i	i
Cc1ccc(C)c(NC(=S)NNC(=O)c2csc3c2CCC(C)C3)c1 (stereo unspecified)	i	i	6.8	i	i	19
Cc1cc(C(=O)Nc2cc(S(C)(=O)=O)ccc2Cl)c(C)o1	nt	nt	nt	i	nt	nt
CCOC(=O)c1oc2ccc(S(=O)(=O)n3nc(-c4ccccc4)cc3N)cc2c1C	i	i	i	i	i	i
CCOC(=O)c1sc(NC(=O)c2ccccc2C(=O)O)c(C(=O)OCC)c1C	i	i	i	i	i	8
COCCN(C(=O)COC(=O)c1cc(C)oc1C)c1c(N)n(Cc2ccccc2)c(=O)[nH]c1=O	i	i	i	i	i	i
O=C(c1cc(-c2ccc(Cl)cc2)n(-c2ccc(Cl)c(Cl)c2)n1)N1CCOCC1	i	i	i	i	i	i
CCOC(=O)C1(Cc2ccc(Cl)cc2)CCN(C(C)Cc2ccc(O)c(OC)c2)CC1 (stereo unspecified)	13	i	i	i	i	i
CN(C(=S)NC(=O)C12CC3CC(CC(C3)C1)C2)c1ccc(O)cc1	nt	nt	nt	i	nt	nt
OCC(Cc1ccccc1)Nc1c2ccccc2nc2ccccc12 (stereo unspecified)	i	i	i	i	-8.6	i
CCCC(=O)Nc1cccc(C(=O)Nc2ccccc2OCC)c1	i	-7.8	i	nt	i	i
Cc1noc(C)c1CSc1nnc2scc(-c3ccccc3)n12	i	i	i	i	-5.2	i
CC1(C)C(c2ccccc2)=NC(c2ccccc2)N1O (stereo unspecified)	i	i	i	i	i	i
COC(=O)c1ccc(NC(=O)Nc2ccc(F)cc2)cc1	6	i	i	i	i	i
C=CCN1CC2(c3ccccc3)CN(CC=C)CC(c3ccccc3)(C1)C2=O	i	i	i	i	i	i
CN(Cc1ccccc1)CC(O)COc1ccc(CNCc2ccc(Cl)s2)cc1 (stereo unspecified)	i	i	i	i	-12	i
COc1ccc(F)cc1C(=O)C1CCCN(Cc2c[nH]c3ccccc23)C1 (stereo unspecified)	i	i	i	i	i	i
CCOC(=O)c1c(C)[nH]c(C(=O)N2CCc3cc(OC)c(OC)cc3C2)c1C	i	i	i	i	i	i
Cc1ccc(C)c(OCCC(=O)Nc2ccc(S(=O)(=O)N3CCCC3)cc2)c1	nt	nt	nt	i	nt	nt
COc1ccc(-c2ccc(/C=N/N3C(=O)C4C5C=CC(C6CC56)C4C3=O)o2)c([N+](=O)[O-])c1 (stereo unspecified)	i	i	i	i	i	i
COc1cc(C)c(NC(=O)C(=S)N2CCCC2)cc1C	i	i	i	i	i	i
N=C1/C(=C/c2ccc(-c3cccc(C(=O)O)c3)o2)C(=O)N=C2SC=C(c3ccccc3)N12	7	i	i	i	i	i
OC1(c2ccc3c(c2)OCO3)CCN(Cc2ccc(F)cc2)CC1	i	i	i	i	-4.5	i
COc1ccc(NC2CCCN(C(=O)c3ccc(CSC)o3)C2)cc1OC (stereo unspecified)	i	i	i	i	i	i
COC(=O)C(Cc1ccc(O)cc1)NC(=O)NC12CC3CC(CC(C3)C1)C2 (stereo unspecified)	i	i	i	i	i	i
CN(c1ccccc1)S(=O)(=O)c1ccc(Cl)c(C(=O)Nc2nc3ccccc3[nH]2)c1	i	-7.1	i	i	i	i
CC(=O)NN1C(=O)/C(=C\c2ccc(Br)o2)SC1=S	i	i	i	i	-4.97	i
CCc1ccc(-c2cc(C)no2)cc1S(=O)(=O)N1CCN(c2ccccc2)CC1	6	i	i	i	i	i
CCC(=O)NCCCCCCNC(=O)CC	i	i	6.9	i	i	i
Cc1ccc(C)c(N(CC(=O)NCCSCc2ccco2)S(C)(=O)=O)c1	i	i	i	i	i	i
